{"source": "ChEMBL document CHEMBL1949639", "about": "“New losartan-hydrocaffeic acid hybrids as antihypertensive-antioxidant dual drugs: Ester, amide and amine linkers” (2012)", "key": {"[1]": {"experiment": "Antihypertensive activity against angiotensin-2-induced cell contraction in Wistar rat VSMC assessed as changes in planar cell surface area after 30 mins by planimetric technique", "assay_type": "functional", "procedure,_shortened": "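VSMC from thoracic aortas of Wistar rats, collagenase-digested, grown in DMEM/Ham's F-12 with 10% foetal calf serum at 37 °C, 5% CO2, used at passages 3–5. Cells in Tris-glucose buffer pH 7.45 with angiotensin II plus compound, […], for 30 min. Photographed at 0 and 30 min, planar surface area by planimetry. 4–8 cells per experiment, mean of 5 experiments gives percent inhibition of contraction.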"}, "[2]": {"experiment": "Antioxidant activity assessed as trolox equivalent of ABTS radical scavenging activity relative to control", "assay_type": "functional", "procedure,_shortened": "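Metmyoglobin/H2O2 oxidation of ABTS to its radical, read as absorbance at 600 nm in 96-well format. Samples taken from K2CO3-solubilised stocks diluted in PBS. Activity expressed as TEAC: the concentration (mM) giving the same percentage change in ABTS radical absorbance as 1 mM Trolox.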"}, "Rattus norvegicus": {"test_system": "Rattus norvegicus", "experiment": "Antihypertensive activity in Wistar rat assessed as decrease of L-NAME-induced systolic arterial pressure at 20 mg/kg, po administered with drinking water qd for 3 days by sphygmomanometer", "assay_type": "functional, Artery", "settings": "dose 30 mg/kg, in the assay text read “30 mg/kg” for “20 mg/kg”", "procedure,_shortened": "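Two-month-old male Wistar rats received L-NAME in drinking water (20 mg/kg/day). After one week, losartan (20 mg/kg/day) or hybrids (30 mg/kg/day) were given daily in drinking water for three days. At least six animals per group. Arterial pressure measured in conscious rats by tail-cuff sphygmomanometer.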"}}}
{"smiles": "O=C(O)CCc1ccc(O)c(O)c1", "note": "[DIHYDROCAFFEIC ACID]", "values": [{"measurement": "inhibition (INH)", "setting": "[1]", "result": 85, "unit": "%"}, {"measurement": "Ratio", "setting": "[2]", "result": 0.36}]}
{"smiles": "CCCCc1nc(Cl)c(C(=O)NCCCc2ccc(O)c(O)c2)n1Cc1ccc(-c2ccccc2-c2nn[nH]n2)cc1", "values": [{"measurement": "Activity", "setting": "Rattus norvegicus", "result": 1, "unit": "mmHg"}, {"measurement": "inhibition (INH)", "setting": "[1]", "result": 93, "unit": "%"}, {"measurement": "Ratio", "setting": "[2]", "result": 0.17}]}
{"smiles": "CCCCc1nc(Cl)c(C(=O)OCCCc2ccc(O)c(O)c2)n1Cc1ccc(-c2ccccc2-c2nn[nH]n2)cc1", "values": [{"measurement": "Activity", "setting": "Rattus norvegicus", "result": 9, "unit": "mmHg"}, {"measurement": "inhibition (INH)", "setting": "[1]", "result": 88, "unit": "%"}, {"measurement": "Ratio", "setting": "[2]", "result": 0.1}]}
{"smiles": "CCCCc1nc(Cl)c(CO)n1Cc1ccc(-c2ccccc2-c2nnn[nH]2)cc1", "note": "[LOSARTAN]", "values": [{"measurement": "Activity", "setting": "Rattus norvegicus", "result": 13, "unit": "mmHg"}, {"measurement": "inhibition (INH)", "setting": "[1]", "result": 93, "unit": "%"}, {"measurement": "Ratio", "setting": "[2]", "result": 0.03}]}
{"smiles": "CCCCc1nc(Cl)c(C(=O)O)n1Cc1ccc(-c2ccccc2-c2nn[nH]n2)cc1", "values": [{"measurement": "Ratio", "setting": "[2]", "result": 0.03}]}
{"smiles": "COc1cc(C(=O)O)cc(OC)c1O", "values": [{"measurement": "Ratio", "setting": "[2]", "result": 1.07}]}
{"smiles": "CC[C@H](C)[C@H](NC(=O)[C@H](Cc1ccc(O)cc1)NC(=O)[C@@H](NC(=O)[C@H](CCCNC(=N)N)NC(=O)[C@@H](N)CC(=O)O)C(C)C)C(=O)N[C@@H](Cc1cnc[nH]1)C(=O)N1CCC[C@H]1C(=O)N[C@@H](Cc1ccccc1)C(=O)O", "note": "[ANGIOTENSIN II]", "values": [{"measurement": "inhibition (INH)", "setting": "[1]", "result": 82, "unit": "%"}]}
{"smiles": "CCCCc1nc(Cl)c(CNC(=O)CCc2ccc(O)c(O)c2)n1Cc1ccc(-c2ccccc2-c2nn[nH]n2)cc1", "values": [{"measurement": "Activity", "setting": "Rattus norvegicus", "result": 13, "unit": "mmHg"}, {"measurement": "inhibition (INH)", "setting": "[1]", "result": 90, "unit": "%"}, {"measurement": "Ratio", "setting": "[2]", "result": 0.27}]}
{"smiles": "CC(C)(C)c1cc(CC(=O)O)cc(C(C)(C)C)c1O", "values": [{"measurement": "Ratio", "setting": "[2]", "result": 1.06}]}
{"smiles": "CCCCc1nc(Cl)c(CNCCCc2ccc(O)c(O)c2)n1Cc1ccc(-c2ccccc2-c2nn[nH]n2)cc1", "values": [{"measurement": "inhibition (INH)", "setting": "[1]", "result": 92, "unit": "%"}, {"measurement": "Ratio", "setting": "[2]", "result": 0.13}]}
{"smiles": "O=C(O)/C=C/c1ccc(O)c(O)c1", "values": [{"measurement": "Ratio", "setting": "[2]", "result": 0.2}]}
{"smiles": "O=C(O)c1ccc(O)c(O)c1", "values": [{"measurement": "Ratio", "setting": "[2]", "result": 0.153}]}
{"smiles": "CCCCc1nc(C(=O)OCCCc2ccc(O)c(O)c2)c(Cl)n1Cc1ccc(-c2ccccc2-c2nn[nH]n2)cc1", "values": [{"measurement": "Activity", "setting": "Rattus norvegicus", "result": 14, "unit": "mmHg"}, {"measurement": "inhibition (INH)", "setting": "[1]", "result": 95, "unit": "%"}, {"measurement": "Ratio", "setting": "[2]", "result": 0.24}]}
{"smiles": "COc1cc(C(=O)O)ccc1O", "values": [{"measurement": "Ratio", "setting": "[2]", "result": 0.202}]}
{"smiles": "CC(C)(C)c1cc(C(=O)O)cc(C(C)(C)C)c1O", "values": [{"measurement": "Ratio", "setting": "[2]", "result": 0.181}]}
{"smiles": "CCCCc1nc(Cl)c(COC(=O)CCc2ccc(O)c(O)c2)n1Cc1ccc(-c2ccccc2-c2nnn[nH]2)cc1", "values": [{"measurement": "Activity", "setting": "Rattus norvegicus", "result": 29, "unit": "mmHg"}, {"measurement": "inhibition (INH)", "setting": "[1]", "result": 94, "unit": "%"}, {"measurement": "Ratio", "setting": "[2]", "result": 0.31}]}
